E coli WT exp – E. coli BW25113 growth inhibition, expanded screen. growth inhibition, % at 100 µM. OD600 absorbance. 98,000 compounds, 0.15% hits;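 active = growth inhibition above about 50% at one test dose, limit read from the data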;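 note: growth measured after 20 h incubation at 37 °C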
Jurkat tox 60K – reduces viability or proliferation of Jurkat cells. 56,000 compounds, 1.2% hits. AID 463. inhibition, % at 4 µM. Jurkat E6.1 viability, ATP luminescence, 48 h;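 active = inhibition above the mean inhibition of all tested compounds plus 3 SD, cut at about 28% in these data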
H69AR inhibit – growth inhibitors of human H69AR lung tumor cells. H69AR lung tumor viability, ATP luminescence, 72 h; stronger effect = lower value. viability, % at 10 µM. 85,000 compounds, 6% hits. AID 598;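 active = viability at or below 40%; inactive = viability above 40%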;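 note: multidrug resistant small cell line overexpressing MRP-1 efflux transporter; 100% = mean luminescence of untreated control wells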
HUVEC prolif 384 – blocks proliferation of human endothelial cells; 86,000 compounds, 1.1% hits; AID 648; HUVEC proliferation, CellTiter-Glo luminescence, 72 h; stronger effect = lower value; viability, % at 10 µM (by protocol);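 active = viability at or below 30%; inactive = viability above 30%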;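 note: 100% = median luminescence of DMSO-only cell control wells on each plate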
tolC growth inh – E. coli tolC mutant growth inhibition; E. coli BW25113 tolC mutant growth, OD615; growth inhibition, % at 10 µM (by protocol); 65,000 compounds, 2.2% hits; AID 573;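 active = growth inhibition at or above a cutoff equal to the mean over every tested compound plus 3 SD, cut at about 60% in these data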;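 note: growth measured after 20 h incubation at 37 °C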
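Doses: one dose of 10 µM final / Material: E. coli BW25113 ΔtolC::kan, tolC deletion mutant strain / Buffer or medium: LB with kanamycin 50 µg/mL / Evaluation: percent growth inhibition / Detection: optical density read at 615 nm / Incubation: 37 °C, 20 h exposure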
Fibroblast inh – blocks proliferation of human lung fibroblasts; 85,000 compounds, 1.1% hits; LL 47 human lung fibroblast viability, ATP luminescence; stronger effect = lower value; viability, % at 10 µM; AID 719;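 active = viability at or below 50% in the single dose screen; inactive = viability above 50%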;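 note: compound exposure lasted 72 h before the ATP readout; 100% = median luminescence of untreated cell-only wells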
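Assay system: human lung fibroblast line LL 47, low passage. Input: 1,150 fibroblasts seeded per well. Times: overnight cell rest, 72 h compound treatment at 37 °C. Evaluation: % viability of median cell-only signal. Technique: luminescent ATP detection, CellTiter-Glo. Control set: cell-only wells, no compound.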
The depositor's hits bear a star; · = not tested or not shown. Most compounds without a hit are left out; they make up all but 6.4% or so of the library.

SMILES	E coli WT exp	Jurkat tox 60K	H69AR inhibit	HUVEC prolif 384	tolC growth inh	Fibroblast inh
Cc1ccc2nc(NC(=O)c3ccc(Cl)s3)sc2c1	-14.0	-12.3	20.2*	70.1	-8.0	50.8
Cc1ccc(CCNc2ccccc2C)cn1	·	·	108.3	104.6	·	99.4
O=C(Nc1ccccc1N1CCCCC1)c1cccs1	-6.0	2.1	61.9	103.9	99.7*	85.1
O=C(COc1ccccc1)Nc1ccccc1N1CCN(c2ccccc2)CC1	-2.0	-5.7	·	·	-7.6	·
CC(=O)n1cc(C(C[N+](=O)[O-])SCCN)c2ccccc21 (configuration not stated)	2.0	·	1.6*	21.6*	·	24.4*
Cc1cccc(-c2nc(CS(=O)CC(=O)NCCCSC3CCCCC3)c(C)o2)c1 (configuration not stated)	-16.0	1.0	79.5	91.2	72.7*	96.1
COc1cc(N=c2ssnc2Cl)cc(OC)c1	24.0	1.0	0.0*	89.6	-1.4	70.2
COc1ccc(-c2nc(C#N)c(NCc3ccccc3Cl)o2)cc1	-14.0	6.1	59.7	69.1	-14.0	73.7
Cc1ccc(C)c(NC(=S)NC(NC(=O)Cc2cccc3ccccc23)C(Cl)(Cl)Cl)c1 (configuration not stated)	-4.0	·	2.3*	4.3*	·	4.4*
CCOC(=O)c1c(CN2CCN(Cc3ccccc3)CC2)n(C)c2cc(Br)c(OC)cc12	-12.0	·	13.9*	74.8	·	101.4
CCCOc1ccc(C(=O)N2CCN(c3ccc(NC(=O)CC)cc3Cl)CC2)cc1	-12.0	-3.2	79.0	83.8	63.4*	99.8
c1ccc2oc(SCc3nc4ccccc4s3)nc2c1	-4.0	2.1	82.3	97.2	61.5*	93.9
CC(=O)Nc1ccc(S(=O)(=O)Nc2nc3ccccc3nc2Sc2nncn2C)cc1	11.0	·	104.2	100.1	-5.8	100.8
CCOC(=O)c1nnc(-c2ccccc2)nc1Sc1ccccc1Cl	-16.0	·	0.6*	61.9	·	87.2
Cn1cc(C(=O)NCCN2CCN(c3ccccc3F)CC2)c2c3ccccc3n(C)c2c1=O	·	-2.7	54.6	73.6	15.7	98.7
O=C(Nc1ccc(N2CCN(C(=O)c3ccco3)CC2)cc1)c1cccc(F)c1	-3.0	0.7	30.3*	82.1	31.9	98.9
CC1(C)Cc2c(C#N)c(NCc3ccco3)nc(-c3ccco3)c2CO1	-11.0	·	20.1*	49.7	6.5	76.4
COc1ccc2nc(NC(=O)C(NS(=O)(=O)c3cccs3)C(C)C)sc2c1 (configuration not stated)	-9.0	-4.3	86.2	92.8	16.3	90.4
O=C(NCc1ccco1)c1cc2sccc2n1Cc1ccccc1	·	-0.9	62.5	98.6	76.8*	91.0
COc1c(C)cc(Br)cc1C(=O)Nc1cccc(NC(=O)c2ccco2)c1	-19.0	-1.1	·	77.6	74.2*	108.2
Cc1nn(-c2ccccc2)c(Cl)c1C1C(C#N)=C(N)Oc2c1c(C)nn2-c1ccccc1 (configuration not stated)	-6.0	·	5.1*	74.6	·	98.7
O=C(NCCO)c1c(O)c2cccc3c2n(c1=O)CC3	6.0	-0.9	·	91.1	0.7	97.0
COc1cc(NS(=O)(=O)c2ccc(Br)cc2)c(OC)cc1NC(=O)c1ccco1	-6.0	-2.6	94.9	85.2	76.4*	96.4
Cc1ccc(/C(N)=N/OC(=O)COc2ccccc2Cl)cc1	4.0	·	·	·	·	·
O=C(O)COc1ccc2c3c(c(=O)oc2c1)CCC3	9.0	·	90.3	99.9	·	102.5
SMILES	E coli WT exp	Jurkat tox 60K	H69AR inhibit	HUVEC prolif 384	tolC growth inh	Fibroblast inh
Cc1cccc(/C=N\NC(=O)c2csnn2)c1	2.0	·	·	·	·	·
Cc1ccc(-c2ccc(/C=N/N3C(=O)C4C5C=CC(CC5)C4C3=O)o2)c([N+](=O)[O-])c1 (configuration not stated)	-23.0	·	82.2	85.4	·	105.3
O=C(Nc1nnc(-c2ccc3c(c2)CCCC3)o1)c1ccccc1Cl	6.0	0.9	23.2*	22.6*	97.6*	71.6
Oc1ccc(Cl)cc1-c1cc(-c2ccccc2)n[nH]1	1.0	21.1	4.3*	30.7	100.0*	76.7
O=C(CN(Cc1ccc2c(c1)OCO2)C(=O)CSc1nc2ccccc2o1)NC1CCCCC1	2.0	13.4	46.6	97.9	100.0*	100.4
COc1ccc(CC(=O)Nc2cccc(-c3nnc(-c4ccc(C)cc4)o3)c2)cc1OC	-3.0	7.1	·	·	20.6	·
O=C(Nc1nnc(-c2ccc3c(c2)CCCC3)o1)c1ccccc1	25.0	·	38.1*	22.7*	·	64.1
CN(C)CCNC(=O)Nc1ccc(Cl)c(Cl)c1	26.0	·	·	·	·	·
O=C(COC(=O)CC12CC3CC(CC(Br)(C3)C1)C2)NC(=O)NCc1ccco1	9.0	·	100.3	96.1	·	103.0
O=c1oc2ccccc2cc1NCc1ccccc1O	12.0	41.3*	70.4	91.1	24.5	95.0
CCOC(=O)C1CCCN(C(=O)c2sc3nc(-c4ccc(OC)cc4)cn3c2C)C1 (configuration not stated)	-3.0	-2.0	47.3	91.2	5.9	96.4
Cc1cc(C(=O)Nc2ccc(N3CCOCC3)cc2)c2ccccc2n1	6.0	-2.1	90.8	89.0	15.9	100.2
O=C(c1ccc2snnc2c1)N1CCSCC1	-4.0	-2.7	35.3*	91.7	-26.9	·
CCN(CC(=O)NC)S(=O)(=O)c1ccc(Br)cc1	1.0	4.3	102.0	94.5	-4.6	103.0
Cc1ccc(N=c2oc3cc(O)ccc3cc2C(N)=O)cc1	-2.0	10.2	39.4*	47.4	18.0	82.2
COc1ccc(OC)c(NC(=O)CNC(=O)c2cccs2)c1	2.0	·	101.3	96.1	·	99.9
Cc1cc(NC(=O)CSc2nc3ccc(Cl)cc3[nH]2)no1	8.0	·	94.0	80.1	·	97.1
Cc1ccc(C)c(S(=O)(=O)NC(C)C(=O)Nc2ccc(-c3nc4ccccc4s3)cc2)c1 (configuration not stated)	-6.0	·	·	·	·	·
O=C(c1cccc(F)c1)N1CCN(c2cccc(Cl)c2)CC1	9.0	79.5*	18.3*	65.0	17.5	71.8
c1ccc(-c2nnc3sc(-c4cc5ccccc5o4)nn23)cc1	-7.0	-5.1	31.8*	64.6	-19.4	111.4
O=C(Nc1cccc2c1[nH]c1ccccc12)C(F)(F)F	·	·	10.8*	95.4	·	98.8
COC(=O)c1sc2ncn(-n3c(C)ccc3C)c(=O)c2c1C	-8.0	·	85.6	91.2	·	98.0
CCOc1cc(C(=S)N2CCCCC2)ccc1OCC(=O)NCc1ccccc1	-13.0	·	22.7*	104.9	·	97.5
OCc1ccccc1N=c1ssnc1Cl	4.0	4.5	59.9	96.3	11.9	97.2

Source: PubChem (several laboratories)
